As a reminder, the IC50 is the point on the concentration scale where inhibition reaches its midpoint. One may read the inhibition as how much of the control response was suppressed.

Assay [1] concerns A375-R cells. The experiment in a line: Colony formation assay, A375-R. It counts as cell-based, human. Particulars: 21 days. A digest of the protocol: (§1)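 A375 or A375-R cells were grown in 24-well plates with treatment for 21 days, with drug-containing medium renewed every three days. Colonies were stained with 0.1% crystal violet in PBS. Dye was extracted with 20% acetic acid and absorbance read at 595 nm. Values are colony formation relative to control, n = 4.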

Assay [2] relates to A375 cells. Kind of assay: ROS measurement, A375. Particulars: A375, 5 µM, 2 h. It counts as cell-based, human.
In assay [3] the test system is SK-MEL-2 (NRAS mutation). Kind of assay: MTT cell viability assay, SK-MEL-2. It counts as cell-based. The note with it: read-out: IC50, SK-MEL-2 (NRAS mutation); 24 h treatment, human cell line. A digest of the protocol: (§2)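 Cells were seeded in 96-well plates overnight, then exposed to test compound for 24 h at concentrations up to 10 μM. Growth was read by MTT as OD570. Viability was expressed relative to vehicle (0.5% DMSO) set as 100%, and IC50 was derived from this.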
For orientation: Formazan colour is commonly taken as a measure of viable cells.

Assay [4] has as its system MeWo (No NRAS or BRAF mutation). The experiment in a line: MTT cell viability assay, MeWo. The format is cell-based. Particulars: read-out: IC50, MeWo (No NRAS or BRAF mutation); 24 h treatment, human cell line. In a few lines:
as §2

Assay [5] has as its system A375 xenografts. The experiment in a line: A375 xenograft tumor model. It counts as in vivo, NOD/SCID mice. A digest of the protocol: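 A375 cells (3×10^6) were injected subcutaneously into the flanks of 6-week-old female NOD/SCID mice. At about 50 mm³, mice were randomised, n = 8 per group. Dosing was PLX4032 20 mg/kg/day and test compound 20 mg/kg every two days. Combination arms alternated test compound (20 mg/kg every four days) with PLX4032 (20 mg/kg every two days). Volume (a×b²×0.5) was measured every three days. Tumours were dissected and weighed. TGI compared volume change with vehicle.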

Assay [6] has as its system A2058 (BRAF mutation). The experiment in a line: MTT cell viability assay, A2058. It counts as cell-based. Particulars: read-out: IC50, A2058 (BRAF mutation); 24 h treatment, human cell line. In a few lines:
as §2

Assay [7] concerns A375-R cells (acquired vemurafenib resistance). Kind of assay: MTT cell viability assay, A375-R. It counts as cell-based, human.
The subject of assay [8] is A375-R cells. The experiment in a line: Cell cycle analysis, A375-R. It counts as cell-based, human. A digest of the protocol:
(§3)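 Cells were synchronised in medium with 1% FBS for 12 h, then given fresh 10% FBS medium with vehicle or test compound for 24 h. Adherent and floating cells were pooled, fixed overnight in ice-cold 70% ethanol at 4°C, and stained with propidium iodide/RNase A for 30 min at room temperature in the dark. Cells were then analysed by flow cytometry.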

The test system of assay [9] is A375-R cells. Kind of assay: ROS measurement, A375-R. It counts as cell-based, human. The note with it: 5 µM, 2 h.
Assay [10] concerns A375 cells. The experiment in a line: Cell cycle analysis, A375. Particulars: A375, 24 h. It counts as cell-based, human. A digest of the protocol: as §3
For assay [11], the system named is A375 cells. The experiment in a line: Colony formation assay, A375. It counts as cell-based, human. The note with it: for inhibition of colony formation: 21 days. In a few lines: as §1
Assay [12] relates to A375-R xenografts (acquired vemurafenib resistance). The experiment in a line: A375-R xenograft tumor model. The format is in vivo, NOD/SCID mice. A digest of the protocol: (§4)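 Female NOD/SCID mice, 6 weeks old, received 3×10^6 A375-R or A2058 cells subcutaneously in the flank. Treatment began at about 50 mm³ tumour volume, with 8 mice per randomised group. Doses were PLX4032 75 mg/kg/day and test compound 20 mg/kg every two days; combination arms alternated the two, each every two days. Tumour volume (a×b²×0.5) and body weight were recorded every three days. TGI used initial-to-final volume change versus vehicle.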

The subject of assay [13] is B16-F10 (NRAS mutation). Kind of assay: MTT cell viability assay, B16-F10. It counts as cell-based. Particulars: read-out: IC50, B16-F10 (NRAS mutation); 24 h treatment, mouse cell line. A digest of the protocol: as §2
The subject of assay [14] is Melanocyte (Normal cells). The experiment in a line: MTT cell viability assay, normal melanocytes. The format is cell-based. The note with it: read-out: IC50, Melanocyte (Normal cells); 24 h treatment, human cells. A digest of the protocol:
as §2

The test system of assay [15] is A375 (BRAF mutation). The experiment in a line: MTT cell viability assay, A375. It counts as cell-based, human.
Assay [16] concerns A375 cells. Kind of assay: Apoptosis detection. It counts as cell-based, human. The note with it: A375, 72 h. In a few lines:
(§5)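 Cells were seeded in 6-well plates and exposed to vehicle or test compound for 72 h. Apoptotic cells were scored by Annexin V-FITC plus propidium iodide double staining and flow cytometry.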

The subject of assay [17] is metastatic melanoma. Particulars: cited from earlier work.
The test system of assay [18] is A2058 xenografts (intrinsic vemurafenib resistance). The experiment in a line: A2058 xenograft tumor model. It counts as in vivo, NOD/SCID mice. Particulars: 75 mg/kg/day, 24 doses in total. In a few lines:
as §4

The test system of assay [19] is A375-R cells. The experiment in a line: Apoptosis detection, A375-R. The format is cell-based, human. A digest of the protocol: as §5
Setting [20] is: 20 mg/kg/every two days, 12 doses in total.
Setting [21] is: read-out: IC50, A375 (BRAF mutation), 24 h treatment, human cell line.
Where [22] appears, read: 20 mg/kg/day, 24 doses in total.

The structures appear in SMILES notation. Several values for one entry are separate records, joined by “and”; a condition that tells them apart may be missing. Equal entries are not always repeated. Where two headings read alike, the source gives them in different places.

Turning to `C=C(C)C(=O)O[C@H]1CC2=C[C@@H](C/C(C)=C/[C@H]3OC(=O)C(=C)[C@H]13)OC2=O` [DET, deoxyelephantopin], the “effect on colony formation of A375-R cells” value in assay [1] is recorded as “inhibited colony formation”. The “increase of ROS level” value in assay [2] and in assay [9] was “more than 2 fold” in each case. For the same molecule, the IC50 in assay [3] is above 10 µM; in [4], above 10 µM; in [6], above 10 µM; in assay [13], 6 ± 0.13 µM; in [14], above 10 µM; in assay [15] (setting [21]) it was 6 µM and 5.9 µM. In assay [5] (setting [20]), the “reduction of tumor mass” value was 47.5%. Also, the “tumor growth inhibition (TGI)” value in [5] (setting [20]) is 71.0%; in [12] (A375-R, 20 mg/kg/every two days, 12 doses in total) it was 31.2%. Moreover, the “inhibition of A375-R cell viability” value in assay [7] (2 µM, 72 h) was found to be 65%. Further, the “effect on cell-cycle distribution” value in assay [8] is given as “G2/M-phase cell-cycle arrest”; in assay [10] it was “induced G2/M-phase arrest”. Besides, the “inhibition of colony formation” value in [11] (1 µM) turned out to be 38%; in [11] (2.5 µM), 65%; in [11] (5 µM) it was 91%. The “inhibition of A375 cell viability” value in assay [15] (2 µM, 72 h) worked out at 55%. This molecule also had an apoptosis in [16] of at most 67.8%.

As to `C=C1C(=O)OC2CC3=C[C@@H](C/C(C)=C/C(O)[C@H]12)OC3=O` (stereo partly shown) [DETD-3], the IC50 in [3], in [4], in assay [6], in assay [13], in assay [14] and in [15] (setting [21]) was above 10 µM each time.

As to `C=C1C(=O)OC2CC3=C[C@@H](C/C(C)=C/C(OC(=O)/C(C)=C/CC)[C@H]12)OC3=O` (stereo partly shown) [DETD-5], the half-maximal inhibitory concentration (IC50) is 7.8 ± 0.14 µM in [3]; above 10 µM in assay [4]; 5.8 ± 0.08 µM in assay [6]; 4.7 ± 0.03 µM in [13]; above 10 µM in assay [14]; 4.1 ± 0.15 µM in assay [15] (setting [21]).

Turning to `C=C1C(=O)OC2CC3=C[C@@H](C/C(C)=C/C(OC(=O)C(C)CC)[C@H]12)OC3=O` (stereo partly shown) [DETD-13], the IC50 was above 10 µM in assay [3]; above 10 µM in assay [4]; above 10 µM in [6]; 7.1 ± 0.09 µM in assay [13]; above 10 µM in assay [14]; above 10 µM in assay [15] (setting [21]).

In the case of `C=C1C(=O)OC2CC3=C[C@@H](C/C(C)=C/C(OC(C)=O)[C@H]12)OC3=O` (stereo partly shown) [DETD-17], the 50% inhibitory concentration (IC50) in [3], in assay [4], in assay [6], in assay [13], in [14] and in assay [15] (setting [21]) was above 10 µM each time.

`C=C(CC)C(=O)OC1/C=C(\C)C[C@@H]2C=C(CC3OC(=O)C(=C)[C@@H]13)C(=O)O2` (stereo partly shown) [DETD-19]: the half-maximal inhibitory concentration (IC50) is above 10 µM in assay [3]; above 10 µM in [4]; above 10 µM in assay [6]; 7.8 ± 0.28 µM in [13]; above 10 µM in [14]; above 10 µM in assay [15] (setting [21]).

In the case of `C=C1C(=O)OC2CC3=C[C@@H](C/C(C)=C/C(OC(=O)/C=C/C)[C@H]12)OC3=O` (stereo partly shown) [DETD-24], the IC50 in assay [3], in assay [4], in assay [6], in [13], in assay [14] and in [15] (setting [21]) was above 10 µM in each case.

For the molecule `C=C1C(=O)OC2CC3=C[C@@H](C/C(C)=C/C(OC(=O)c4ccccc4)[C@H]12)OC3=O` (stereo partly shown) [DETD-31], the IC50 is above 10 µM in assay [3]; above 10 µM in assay [4]; above 10 µM in assay [6]; 2.9 ± 0.78 µM in assay [13]; above 10 µM in assay [14]; 4.3 ± 0.62 µM in assay [15] (setting [21]).

As to `C=C1C(=O)OC2CC3=C[C@@H](C/C(C)=C/C(OC(=O)c4ccc(C)cc4)[C@H]12)OC3=O` (stereo partly shown) [DETD-33], the IC50 was 5.9 ± 0.2 µM in assay [3]; 6.7 ± 0.22 µM in [4]; 4.2 ± 0.09 µM in assay [6]; 2.2 ± 0.29 µM in [13]; above 10 µM in assay [14]; 2.9 ± 0.26 µM in [15] (setting [21]).

Regarding `C=C1C(=O)OC2CC3=C[C@@H](C/C(C)=C/C(OC(=O)Cc4ccccc4)[C@H]12)OC3=O` (stereo partly shown) [DETD-43], the IC50 is 8.2 ± 0.27 µM in assay [3]; above 10 µM in assay [4]; 8.7 ± 0.33 µM in assay [6]; 7.4 ± 0.48 µM in assay [13]; above 10 µM in assay [14]; 3.6 ± 0.25 µM in assay [15] (setting [21]).

As to `CC(=O)N[C@@H](CS)C(=O)O` [NAC, N-acetyl-L-cysteine, reference compound], the “effect on A375-R cell viability” value in assay [7] (5 mM alone) is reported as “did not affect”. Further, in [15] (5 mM alone), the “effect on A375 cell viability” value was “did not affect”.

Consider `CCCS(=O)(=O)Nc1ccc(F)c(C(=O)c2c[nH]c3ncc(-c4ccc(Cl)cc4)cc23)c1F` [PLX4032, vemurafenib, reference compound], for which the “effect on colony formation of A375-R cells” value in assay [1] is “no inhibitory effect”. In assay [17] (melanoma patients), the “average time to relapse after therapy” value is at most 7 months. In addition, the anti-tumor activity result in [18] is given as “no anti-tumor activity”; in assay [12] (A375-R xenograft, 75 mg/kg/day, 24 doses in total) it was “no anti-tumor activity”. For the same molecule, the “reduction of tumor mass” value in assay [5] (setting [22]) is on record as 71.9%. Moreover, the “tumor growth inhibition (TGI)” value in assay [5] (setting [22]) worked out at 87.4%. The IC50 came out at 7.34 µM in assay [7] (Homo sapiens, 72 h, read-out: IC50 on A375-R cells) and 0.07 µM in assay [15] (Homo sapiens, A-375, 72 h, read-out: IC50 on A375 cells). Further, in assay [7] (IC50 A375-R vs A375), the “fold less sensitive, A375-R compared to parental cell line” value was found to be 100 fold. For the same molecule, the apoptosis entry in assay [19] is given as “no effect”; in [16], 10.4%. For the same molecule, the figures for the “effect on cell-cycle distribution” value in [8] and in assay [10] were “no effect” and “G1-phase cell-cycle arrest”, respectively. In [11] (Homo sapiens, A-375, 504 h, read-out: inhibition of colony formation), the inhibition at 0.1 µM amounted to 55%.

With `CN(C)/N=N/c1[nH]cnc1C(N)=O` [dacarbazine], the complete response result in assay [17] (metastatic melanoma) was “less than 5%”.

These data come from paper PMC4893919 (Molecular cancer therapeutics, 2016).
